# Assay results as given in ChEMBL document CHEMBL1124002, “Antiallergy agents. 1. Substituted 1,8-naphthyridin-2(1H)-ones as inhibitors of SRS-A release” (J Med Chem, 1988).
# Calls of active or inactive are those of the source. No cut-off for these calls is given here.
# Columns and labels:
# Cavia porcellus [1] = experiment: Percent inhibition of bronchospasm in vivo for a dose of 5 mg/kg in guinea pig; assay type: functional; settings: Bronchiole, read-out: Inhibition
# Outline: (§1)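 Ovalbumin-sensitized, anesthetized guinea pigs received iv propranolol 1 mg/kg, indomethacin 5 mg/kg and mepyramine 2 mg/kg, then a 0.5 min aerosol challenge with 0.5% ovalbumin 15 min later. The agent was given intravenously. The rise in inflation pressure was scored as % inhibition of bronchospasm.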
# Cavia porcellus [2] = experiment: Percent inhibition of bronchospasm administered intravenously at a dose of 5 mg/kg in guinea pig; assay type: functional; settings: Bronchiole, route intravenous; outline: as §1
# Cavia porcellus [3] = experiment: Percent inhibition of bronchospasm, when administered orally at a dose of 160 mg/kg to guinea pig; assay type: functional; settings: Bronchiole, route oral
# Outline: (§2)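 Male Hartley guinea pigs were sensitized with ovalbumin (5 mg ip plus 5 mg sc on day 1, 5 mg ip on day 4) and used 3-4 weeks later, fasted overnight and given dialurethane ip. They were dosed orally 2 h before challenge and given iv propranolol 1 mg/kg, indomethacin 5 mg/kg and mepyramine 2 mg/kg. Fifteen minutes later, 0.5% ovalbumin aerosol was delivered for 0.5 min via tracheal cannula. Read-out was increased inflation pressure, as mean % inhibition from 4-5 animals.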
# Cavia porcellus [4] = experiment: Percent inhibition of bronchospasm, when administered orally at a dose of 18 mg/kg in guinea pig; assay type: functional; settings: Bronchiole, route oral; outline: as §2
# Cavia porcellus [5] = experiment: Percent inhibition of bronchospasm, when administered orally at a dose of 53 mg/kg in guinea pig; assay type: functional; settings: Bronchiole, route oral; outline: as §2
# Cavia porcellus [6] = species: Cavia porcellus; experiment: Inhibitory activity against SRS-A release in guinea pig; 0.01-19 uM; assay type: functional
# Outline: (§3)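 Male Hartley guinea pigs were sensitized with ovalbumin (5 mg ip + 5 mg sc on day 1, 5 mg ip on day 4). About 400 mg chopped lung was preincubated with compound for 12 min at 37 °C in Tyrode's with 10 mM cysteine, then challenged with 20 μg/mL ovalbumin (final) for 0.25 h. SRS-A in ethanol-extracted supernatant was bioassayed on mepyramine-treated ileum against a rat SRS-A standard. Results are % inhibition versus vehicle, from 3-4 lungs.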
# Cavia porcellus [7] = experiment: Effective oral dose required to inhibit bronchospasm in guinea pig; assay type: functional; settings: Bronchiole
# Outline: (§4)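 Guinea pigs were sensitized with ovalbumin and used 3-4 weeks later. They were fasted and anesthetized with dialurethane ip. Compounds were given orally 2 h before challenge. Propranolol 1 mg/kg, indomethacin 5 mg/kg and mepyramine 2 mg/kg were given iv 15 min before a 0.5 min aerosol of 0.5% ovalbumin through the tracheal cannula. The rise in inflation pressure measured bronchoconstriction. Results are % inhibition, 4-5 animals per group.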
# Cavia porcellus [8] = species: Cavia porcellus; experiment: Percent inhibition of SRS-A release in vitro at a dose of 10 uM in guinea pig; assay type: functional; outline: as §3
# Cavia porcellus [9] = experiment: Percent inhibition of bronchospasm in vivo at a dose of 12.5 mg/kg in guinea pig; assay type: functional; settings: Bronchiole; outline: as §4
# Cavia porcellus [10] = experiment: Percent inhibition of bronchospasm in vivo at oral dose of 25 mg/kg in guinea pig
# Cavia porcellus [11] = species: Cavia porcellus; experiment: Inhibitory activity against SRS-A release in guinea pig; 0.05-14 uM; assay type: functional; outline: as §3
# Cavia porcellus [12] = experiment: Effective oral dose required to inhibit bronchospasm in guinea pig; 0.9-12.8 mg/kg; assay type: functional; settings: Bronchiole; outline: as §4
# Cavia porcellus [13] = experiment: Percent inhibition of bronchospasm in vivo at a dose of 25 mg/kg in guinea pig; assay type: functional; settings: Bronchiole; outline: as §4
# Cavia porcellus [14] = species: Cavia porcellus; experiment: Inhibitory activity against sulfidopeptide leukotriene release in guinea pig; assay type: functional
# Cavia porcellus [15] = species: Cavia porcellus; experiment: Percent inhibition of SRS-A release in vitro at a dose of 3 uM in guinea pig; assay type: functional; outline: as §3
# Cavia porcellus [16] = species: Cavia porcellus; experiment: Compound was tested for th inhibition of SRS-A production in guinea pig lung; assay type: functional
# Outline: (§5)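 Antigen-challenged lung fragments from sensitized guinea pigs were treated with 10 μM test agent or DMSO vehicle 12 min before challenge. Tyrode's contained 10 mM cysteine and 10 μM indomethacin. SRS-A in ethanol extracts was bioassayed on guinea pig ileum and given as units/g, mean ± SEM of 4 lungs. A paired t test compared treatment with vehicle.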
# Cavia porcellus [17] = species: Cavia porcellus; experiment: Inhibitory activity against SRS-A release in guinea pig; 0.7-2 uM; assay type: functional; outline: as §3
# Cavia porcellus [18] = experiment: Effective oral dose required to inhibit bronchospasm in guinea pig; 1.3-7.6 mg/kg; assay type: functional; settings: Bronchiole; outline: as §4
# Cavia porcellus [19] = species: Cavia porcellus; experiment: Production of LTD4 in guinea pig lung; assay type: functional
# Outline: (§6)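 Lung fragments pooled from four sensitized guinea pigs were challenged in 0.4 g aliquots with antigen, with 10 μM test agent or DMSO vehicle added 12 min before challenge. Tyrode's held 10 mM cysteine and 10 μM indomethacin. Ethanol extracts were pooled, solvent-partitioned and run on reverse-phase HPLC with UV 280 nm. LTD4 was quantified against an LTC4 standard curve (10-200 pmol) as pmol/g.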
# Cavia porcellus [20] = species: Cavia porcellus; experiment: Production of SRS-A in guinea pig lung; assay type: functional; outline: as §5
# Mus musculus = species: Mus musculus; experiment: Compound was tested in vitro in cloned murine mast cell (MC-9) for the inhibition of production of leukotriene products at 50 uM concentration; No inhibition; assay type: functional
# Rattus norvegicus = species: Rattus norvegicus; experiment: Compound was tested in vitro in rat polymorphonuclear leucocyte for the inhibition of production of leukotriene products at 50 uM concentration; No inhibition; assay type: functional
# Cavia porcellus [21] = species: Cavia porcellus; experiment: Compound was tested for th inhibition of LTD4 production in guinea pig lung; assay type: functional; outline: as §6
# Cavia porcellus [22] = experiment: Percent inhibition of bronchospasm when administered at a dose of 1 mg/kg in guinea pig; assay type: functional; settings: Bronchiole; outline: as §1
# Cavia porcellus [23] = experiment: Percent inhibition of bronchospasm when administered at a dose of 2.5 mg/kg in guinea pig; assay type: functional; settings: Bronchiole; outline: as §1
# Cavia porcellus [24] = experiment: Percent inhibition of bronchospasm when administered at a dose of 5 mg/kg in guinea pig; assay type: functional; settings: Bronchiole; outline: as §1
smiles,measurement,setting,value
CCCc1c2c(c(O)c3c(=O)cc(C(=O)O)oc13)CCCC2 [PROXICROMIL],inhibition in vivo at 5 mg/kg,Cavia porcellus [1],0%
same,inhibition in vivo at 5 mg/kg,Cavia porcellus [2],0%
Cn1c(=O)c2[nH]cnc2n(C)c1=O [AMINOPHYLLINE],inhibition in vivo at 160 mg/kg,Cavia porcellus [3],81%
same,inhibition in vivo at 18 mg/kg,Cavia porcellus [4],21%
same,inhibition in vivo at 53 mg/kg,Cavia porcellus [5],55%
CCCCc1c([O-])c2cccnc2n(-c2ccccc2)c1=O.[Na+],IC50,Cavia porcellus [6],240 nM
same,ED50,Cavia porcellus [7],14 mg/kg
same,inhibition at 10 µM,Cavia porcellus [8],56%
same,inhibition in vivo at 12.5 mg/kg,Cavia porcellus [9],68%
C=CCc1c(O)c2cccnc2n(-c2ccccc2)c1=O,inhibition at 10 µM,Cavia porcellus [8],81%
same,Inhibition,Cavia porcellus [10],85%
C=CCc1c(O)c2cccnc2n(-c2ccccc2OC)c1=O,IC50,Cavia porcellus [11],980 nM
same,ED50,Cavia porcellus [12],3.7 mg/kg
same,inhibition at 10 µM,Cavia porcellus [8],69%
same,inhibition in vivo at 25 mg/kg,Cavia porcellus [13],90%
C=CCc1c(OC(C)=O)c2cccnc2n(-c2cccc(Cl)c2)c1=O,IC50,Cavia porcellus [14],~1000 nM
same,ED50,Cavia porcellus [7],0.4 mg/kg
same,inhibition at 10 µM,Cavia porcellus [8],60%
C=CCc1c(OC(C)=O)c2cccnc2n(-c2ccc(OCc3ccccc3)cc2)c1=O,inhibition at 3 µM,Cavia porcellus [15],23%
C=CCc1c(OC(C)=O)c2cccnc2n(-c2ccccc2)c1=O,Inhibition,Cavia porcellus [16],69%
same,IC50,Cavia porcellus [17],1100 nM
same,ED50,Cavia porcellus [18],2.9 mg/kg
same,LTD4 production at 10 µM,Cavia porcellus [19],25 pmol/g
same,SRS-A release at 10 µM,Cavia porcellus [20],9.3 units/g
same,inhibition at 10 µM,Cavia porcellus [8],73%
same,inhibition in vivo at 12.5 mg/kg,Cavia porcellus [9],84%
same,Activity,Mus musculus,inactive
same,Activity,Rattus norvegicus,inactive
same,Inhibition,Cavia porcellus [21],70%
CCCc1c(OCC(O)COc2ccc3c(=O)cc(C(=O)O)oc3c2CCC)ccc(C(C)=O)c1O (configuration not stated) [FPL-55712],inhibition in vivo at 1 mg/kg,Cavia porcellus [22],32%
same,inhibition in vivo at 2.5 mg/kg,Cavia porcellus [23],57%
same,inhibition in vivo at 5 mg/kg,Cavia porcellus [24],68%
